From ChEMBL document CHEMBL2163189, “Discovery and characterization of an inhibitor of glucosylceramide synthase” (J Med Chem, 2012)

Columns and labels:
[1] = AUC ( 0 to t) in CD rat at 5 mg/kg; type: ADME, organism-based; set-up: dose 5 mg/kg; settings: plasma
Method in brief: (§1)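 Female CD rats, n = 3, given 5 mpk. The HCl salt in saline served as both the oral and the iv formulation. Values are mean ± SD.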

[2] = Half life in CD rat at 5 mg/kg; type: ADME, organism-based; set-up: dose 5 mg/kg; settings: in vivo; method in brief: as §1
[3] = Clearance in CD rat at 5 mg/kg; type: ADME, organism-based; set-up: dose 5 mg/kg; settings: in vivo; method in brief: as §1
[4] = Oral bioavailability in CD rat at 5 mg/Kg; type: ADME, organism-based; settings: in vivo; method in brief: as §1
[5] = Plasma concentration in C57BL6 mouse at 10 mg/kg, po after 24 hrs; type: ADME, organism-based; set-up: dose 10 mg/kg, route oral
Method in brief: (§2)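 Male C57BL6 mice, n = 3, given a single oral dose of 10 mpk. Compound levels in tissue or plasma were measured 24 h after the dose. Values are mean ± SD.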

[6] = Drug uptake in C57BL6 mouse muscle at 10 mg/kg, po after 24 hrs; type: ADME, organism-based, Muscle tissue; set-up: dose 10 mg/kg, route oral; settings: read-out: Drug uptake; method in brief: as §2
[7] = Drug uptake in C57BL6 mouse Fat at 10 mg/kg, po after 24 hrs; type: ADME, organism-based; set-up: dose 10 mg/kg, route oral; settings: fat (adipose tissue), read-out: Drug uptake; method in brief: as §2
[8] = Tmax in CD rat at 5 mg/kg; type: ADME, organism-based; set-up: dose 5 mg/kg; settings: in vivo; method in brief: as §1
[9] = Drug uptake in C57BL6 mouse liver at 10 mg/kg, po after 24 hrs; type: ADME, organism-based; set-up: dose 10 mg/kg, route oral; settings: read-out: Drug uptake; method in brief: as §2
[10] = Cmax in CD rat at 5 mg/kg; type: ADME, organism-based; set-up: dose 5 mg/kg; settings: in vivo; method in brief: as §1
[11] = Volume of distribution at steady state in CD rat at 5 mg/Kg; type: ADME, organism-based; settings: in vivo, read-out: Vdss; method in brief: as §1
[12] = Metabolic stability in mouse liver microsome assessed as compound conversion at 15 uM after 30 mins; type: ADME; settings: liver microsomes, read-out: Drug metabolism
[13] = Plasma concentration in mouse at 100 mg/kg, po after 1 hr; type: ADME, organism-based; set-up: dose 100 mg/kg, route oral
Method in brief: (§3)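 Female nude mice (n = 3) given 100 mpk orally. Plasma compound levels measured 1 and 4 h after dosing, reported as mean ± SD.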

[14] = Plasma concentration in mouse at 100 mg/kg, po after 4 hrs; type: ADME, organism-based; set-up: dose 100 mg/kg, route oral; method in brief: as §3

metabolised at 0.5 h, 15 µM [12] | Compound | also measured
 | Cl.NC1C[C@H]2CC[C@@H](C1)N2C(=O)[C@H](Cc1ccc(Br)cc1)NC(=O)C1(c2ccc(OC(F)(F)F)cc2)CC1 (stereo partly drawn) | AUC(0-t) [1]: 5.8 µM·h; half-life [2]: 25.3 h; clearance [3]: 9.58 mL/min/kg; bioavailability [4]: 88.1%; concentration at 24 h [5]: 500 nM; concentration at 24 h [6]: 1800 nM; concentration at 24 h [7]: 800 nM; Tmax [8]: 8 h; concentration at 24 h [9]: 5900 nM; Cmax [10]: 300 nM; Vd [11]: 19.3 L/kg
30% | O=C([C@H](Cc1ccc(Br)cc1)NC(=O)C1(c2ccc(Cl)cc2Cl)CC1)N1CCC(O)CC1 | 
50% | NC1CCN(C(=O)[C@H](Cc2ccc(Br)cc2)NC(=O)C2(c3ccc(Cl)cc3Cl)CC2)CC1 | 
10% | NC1CCCC(NC(=O)[C@H](Cc2ccc(Cl)cc2Cl)NC(=O)C2(c3ccc(Cl)cc3Cl)CC2)C1 (stereo partly drawn) | 
20% | NC1C[C@H]2CC[C@@H](C1)N2C(=O)[C@H](Cc1ccc(Cl)cc1Cl)NC(=O)C1(c2ccc(Cl)cc2Cl)CC1 (stereo partly drawn) | 
20% | NC1C[C@H]2CC[C@@H](C1)N2C(=O)[C@H](Cc1ccc(Br)cc1)NC(=O)C1(c2ccc(Cl)cc2Cl)CC1 (stereo partly drawn) | 
8% | NC1C[C@H]2CC[C@@H](C1)N2C(=O)[C@H](Cc1ccc(Cl)cc1Cl)NC(=O)C1(c2ccc(OC(F)(F)F)cc2)CC1 (stereo partly drawn) | 
90% | CN1CCN(C(=O)[C@H](Cc2c[nH]c3ccccc23)NC(=O)C2(c3ccc(Cl)cc3Cl)CC2)CC1 | concentration at 1 h [13]: 900 nM; concentration at 4 h [14]: 700 nM
50% | CN1CCN(C(=O)[C@H](COCc2ccccc2)NC(=O)C2(c3ccc(Cl)cc3Cl)CC2)CC1 | 
80% | CN1CCN(C(=O)[C@H](Cc2ccccc2)NC(=O)C2(c3ccc(Cl)cc3Cl)CC2)CC1 | 
80% | CN1CCN(C(=O)[C@H](Cc2ccc(Cl)cc2Cl)NC(=O)C2(c3ccc(Cl)cc3Cl)CC2)CC1 | concentration at 1 h [13]: 4200 nM; concentration at 4 h [14]: 5800 nM
73% | CN1CCN(C(=O)[C@H](Cc2ccc(Cl)cc2)NC(=O)C2(c3ccc(Cl)cc3Cl)CC2)CC1 | 
90% | CN1CCN(C(=O)[C@H](Cc2ccc(Br)cc2)NC(=O)C2(c3ccc(Cl)cc3Cl)CC2)CC1 | 
10% | O=C([C@H](Cc1ccc(Cl)cc1Cl)NC(=O)C1(c2ccc(Cl)cc2Cl)CC1)N1CCNCC1 | 
30% | C[C@@H]1CN(C(=O)[C@H](Cc2ccc(Cl)cc2Cl)NC(=O)C2(c3ccc(Cl)cc3Cl)CC2)CCN1 | 
40% | C[C@H]1CN(C(=O)[C@H](Cc2ccc(Cl)cc2Cl)NC(=O)C2(c3ccc(Cl)cc3Cl)CC2)CCN1 | 
70% | CN(C)CCN(C)C(=O)[C@H](Cc1ccc(Cl)cc1Cl)NC(=O)C1(c2ccc(Cl)cc2Cl)CC1 | 
90% | CN(C)CCN(C)C(=O)[C@H](Cc1ccc(Br)cc1)NC(=O)C1(c2ccc(Cl)cc2Cl)CC1 | 

Compound | metabolised at 0.5 h, 15 µM [12] | also measured
NC1C[C@H]2CC[C@@H](C1)N2C(=O)[C@H](Cc1ccc(Br)cc1)NC(=O)C1(c2ccc(OC(F)(F)F)cc2)CC1 (stereo partly drawn) | 7% | 
